Measured values published in ChEMBL document CHEMBL1143912, “Synthesis and anti-HIV evaluation of novel 1,3-disubstituted thieno[3,2-c][1,2,6]thiadiazin-4(3H)-one 2,2-dioxides(TTDDs)” (Bioorg Med Chem, 2008).
Activity calls are given as the source filed them. No cut-off for these calls is given here.

Key:
[1] = test system: Human immunodeficiency virus 2; test: Antiviral activity against HIV2 ROD assessed as inhibition of virus-induced cytopathogenicity in MT4 cells after 4 days by MTT assay; type: functional, organism-based
Summary of the method: (§1)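 MT-4 cells at 1 × 10⁵ cells/mL infected at MOI 0.02, then immediately plated into wells holding serial concentrations of compound (DMSO stocks, 10 mg/ml). Incubated 4 days at 37 °C, then viable cells read by MTT. EC50 is the concentration protecting 50% of infected cells from viral cytopathicity. Values are means of at least two separate experiments.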

[2] = Cytotoxicity against human MT4 cells after 4 days by MTT assay; type: cell-based
Summary of the method: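 Uninfected MT-4 cells were run in parallel with the antiviral assay, exposed to serial compound concentrations (DMSO stocks, 10 mg/ml) for 4 days at 37 °C, with viability read by MTT. CC50 is the concentration cutting mock-infected cell viability by 50%. ">" marks the highest concentration tested that was still non-cytotoxic. Values are means of at least two experiments.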

[3] = test system: Human immunodeficiency virus 1; test: Antiviral activity against HIV1 3B assessed as inhibition of virus-induced cytopathogenicity in MT4 cells after 4 days by MTT assay; type: functional, organism-based; conditions: Human immunodeficiency virus 1, 3B, MT4, 96 h; summary of the method: as §1
[4] = Selectivity index, Ratio of CC50 for human MT4 cells to EC50 for HIV1 3B; type: functional
Summary of the method: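 SI is CC50 in mock-infected MT-4 cells divided by EC50 against HIV-1 IIIB. Both come from the same 4-day MTT assay run in parallel in infected (MOI 0.02) and uninfected cells, each as the mean of at least two experiments.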

Compound | Activity [1] | CC50 at 96 h [2] [µM] | EC50 [3] [µM] | Ratio CC50/EC50 [4]
O=C1c2sccc2N(Cc2ccc(Cl)cc2)S(=O)(=O)N1Cc1ccccc1 | inactive | 8.2 | > 8.2 | <1
O=C1c2sccc2NS(=O)(=O)N1Cc1ccccc1 | inactive | 374 | > 374 | <1
O=C1c2sccc2N(Cc2ccccc2Cl)S(=O)(=O)N1Cc1ccccc1 | inactive | > 299 | 4.8 | >62
O=C1c2sccc2N(Cc2ccccc2)S(=O)(=O)N1Cc1ccccc1 | inactive | 37.5 | > 37.5 | <1
O=C1c2sccc2N(Cc2ccc(Cl)cc2Cl)S(=O)(=O)N1Cc1ccccc1 | inactive | 247 | 52.1 | 5
O=C1N(Cc2ccccc2Cl)c2cscc2S(=O)(=O)N1Cc1ccccc1 |  | > 119 | 0.1 | >1190
O=C1c2sccc2N(Cc2ccccc2Br)S(=O)(=O)N1Cc1ccccc1 | inactive | > 270 | 7.3 | >37
N#Cc1cccc(CN2c3ccsc3C(=O)N(Cc3ccccc3)S2(=O)=O)c1 | inactive | > 306 | 4 | >76
CN1c2ccsc2C(=O)N(Cc2ccccc2)S1(=O)=O | inactive | 202 | 71 | 3
Cc1cn([C@H]2C[C@H](N=[N+]=[N-])[C@@H](CO)O2)c(=O)[nH]c1=O [ZIDOVUDINE] |  | 35.6 | 0.0007 | 50587
Cc1ccnc2c1NC(=O)c1cccnc1N2C1CC1 [NEVIRAPINE] |  | 683 | 0.03 | 22767
O=C1c2sccc2N(Cc2cccc(Cl)c2)S(=O)(=O)N1Cc1ccccc1 | inactive | > 299 | 5.9 | >51
N#Cc1ccc(CN2c3ccsc3C(=O)N(Cc3ccccc3)S2(=O)=O)cc1 | inactive | 8.5 | > 8.5 | <1
N#CCN1c2ccsc2C(=O)N(Cc2ccccc2)S1(=O)=O | inactive | 5.7 | > 5.7 | <1
N#CCN1C(=O)N(Cc2ccccc2)S(=O)(=O)c2cscc21 |  | 503 | 0.9 | 559
N#Cc1ccccc1CN1c2ccsc2C(=O)N(Cc2ccccc2)S1(=O)=O | inactive | > 306 | 5.1 | >59
O=C1c2sccc2N(Cc2ccc(Br)cc2)S(=O)(=O)N1Cc1ccccc1 | inactive | 6.6 | > 6.6 | <1
O=C1c2sccc2N(Cc2ccc([N+](=O)[O-])cc2)S(=O)(=O)N1Cc1ccccc1 | inactive | 268 | > 268 | <1
